Laboratory results taken from ChEMBL document CHEMBL1154150, “Synthesis and anticonvulsant activity of some new bishydrazones derived from 3,4-dipropyloxythiophene” (Eur J Med Chem, 2009).
The source made the active and inactive calls. The calls are words filed in the database; no cut-off is given here.

Experiments:
Mus musculus [1] = test: Neurotoxicity in CF1 mouse at 100 mg/kg, ip after 4 hrs by rotarod test; assay type: toxicity, organism-based; design: dose 100 mg/kg, route intraperitoneal; settings: in vivo
Method in brief: (§1)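 Rotorod neurotoxicity in male CF-1 mice (18–25 g) after i.p. compound in 0.5% methyl cellulose/water or PEG 200 at 30, 100 or 300 mg/kg; reported as number showing toxicity/number tested.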

Mus musculus [2] = test: Neurotoxicity in CF1 mouse at 300 mg/kg, ip after 4 hrs by rotarod test; assay type: toxicity, organism-based; design: dose 300 mg/kg, route intraperitoneal; settings: in vivo; method in brief: as §1
Mus musculus [3] = test: Anticonvulsant activity in CF1 mouse assessed as protection against maximal electroshock-induced seizures at 30 mg/kg, ip after 0.5 hrs; assay type: functional, organism-based; design: dose 30 mg/kg
Method in brief: (§2)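 Male CF-1 albino mice (18–25 g), dosed i.p. at 30, 100 or 300 mg/kg in 0.5% methyl cellulose/water or PEG 200 (0.01 ml/g); tested at intervals after dosing; protection = abolition of hind limb tonic extensor component of MES seizure; scored as protected/tested.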

Mus musculus [4] = test: Anticonvulsant activity in CF1 mouse assessed as protection against maximal electroshock-induced seizures at 30 mg/kg, ip after 4 hrs; assay type: functional, organism-based; design: dose 30 mg/kg; method in brief: as §2
Mus musculus [5] = test: Anticonvulsant activity in CF1 mouse assessed as protection against maximal electroshock-induced seizures at 100 mg/kg, ip after 4 hrs; assay type: functional, organism-based; design: dose 100 mg/kg; method in brief: as §2
Mus musculus [6] = test: Anticonvulsant activity in CF1 mouse assessed as protection against maximal electroshock-induced seizures at 300 mg/kg, ip after 0.5 hrs; assay type: functional, organism-based; design: dose 300 mg/kg; method in brief: as §2
Mus musculus [7] = test: Anticonvulsant activity in CF1 mouse assessed as protection against maximal electroshock-induced seizures at 300 mg/kg, ip after 4 hrs; assay type: functional, organism-based; design: dose 300 mg/kg; method in brief: as §2
Mus musculus [8] = test: Anticonvulsant activity in CF1 mouse assessed as protection against subcutaneous metrazole-induced seizures at 30 mg/kg, ip after 0.5 hrs; assay type: functional, organism-based; design: dose 30 mg/kg
Mus musculus [9] = test: Anticonvulsant activity in CF1 mouse assessed as protection against subcutaneous metrazole-induced seizures at 30 mg/kg, ip after 4 hrs; assay type: functional, organism-based; design: dose 30 mg/kg
Mus musculus [10] = test: Anticonvulsant activity in CF1 mouse assessed as protection against subcutaneous metrazole-induced seizures at 100 mg/kg, ip after 0.5 hrs; assay type: functional, organism-based; design: dose 100 mg/kg
Mus musculus [11] = test: Anticonvulsant activity in CF1 mouse assessed as protection against subcutaneous metrazole-induced seizures at 100 mg/kg, ip after 4 hrs; assay type: functional, organism-based; design: dose 100 mg/kg
Mus musculus [12] = test: Anticonvulsant activity in CF1 mouse assessed as protection against subcutaneous metrazole-induced seizures at 300 mg/kg, ip after 0.5 hrs; assay type: functional, organism-based; design: dose 300 mg/kg
Mus musculus [13] = test: Anticonvulsant activity in CF1 mouse assessed as protection against subcutaneous metrazole-induced seizures at 300 mg/kg, ip after 4 hrs; assay type: functional, organism-based; design: dose 300 mg/kg
Mus musculus [14] = test: Neurotoxicity in CF1 mouse at 30 mg/kg, ip after 0.5 hrs by rotarod test; assay type: toxicity, organism-based; design: dose 30 mg/kg, route intraperitoneal; settings: in vivo; method in brief: as §1
Mus musculus [15] = test: Neurotoxicity in CF1 mouse at 100 mg/kg, ip after 0.5 hrs by rotarod test; assay type: toxicity, organism-based; design: dose 100 mg/kg, route intraperitoneal; settings: in vivo; method in brief: as §1
Mus musculus [16] = test: Neurotoxicity in CF1 mouse at 300 mg/kg, ip after 0.5 hrs by rotarod test; assay type: toxicity, organism-based; design: dose 300 mg/kg, route intraperitoneal; settings: in vivo; method in brief: as §1
Mus musculus [17] = test: Neurotoxicity in CF1 mouse at 30 mg/kg, ip after 4 hrs by rotarod test; assay type: toxicity, organism-based; design: dose 30 mg/kg, route intraperitoneal; settings: in vivo; method in brief: as §1
Mus musculus [18] = test: Anticonvulsant activity in CF1 mouse assessed as protection against maximal electroshock-induced seizures at 100 mg/kg, ip after 0.5 hrs; assay type: functional, organism-based; design: dose 100 mg/kg; method in brief: as §2

SMILES | Activity (Mus musculus [1]) | Activity (Mus musculus [2]) | Activity (Mus musculus [3]) | Activity (Mus musculus [4]) | Activity (Mus musculus [5]) | Activity (Mus musculus [6]) | Activity (Mus musculus [7]) | Activity (Mus musculus [8]) | Activity (Mus musculus [9]) | Activity (Mus musculus [10]) | Activity (Mus musculus [11]) | Activity (Mus musculus [12]) | Activity (Mus musculus [13]) | Activity (Mus musculus [14]) | Activity (Mus musculus [15]) | Activity (Mus musculus [16]) | Activity (Mus musculus [17]) | Activity (Mus musculus [18])
CCCOc1c(C(=O)N/N=C(\C)c2nccs2)sc(C(=O)N/N=C(\C)c2nccs2)c1OCCC | Non-toxic | Non-toxic | inactive | inactive | inactive | inactive | inactive | inactive | inactive | inactive | inactive | inactive | inactive | Non-toxic | Non-toxic | Non-toxic | Non-toxic | 
CCCOc1c(C(=O)NN=C2CC(C)Sc3sccc32)sc(C(=O)NN=C2CC(C)Sc3sccc32)c1OCCC (stereo unspecified) | Non-toxic | Non-toxic | inactive | inactive | inactive | inactive | inactive | inactive | inactive | inactive | inactive | inactive | inactive | Toxic | Toxic | Toxic | Non-toxic | inactive
CCCOc1c(C(=O)N/N=C(\C)c2ccccc2)sc(C(=O)N/N=C(\C)c2ccccc2)c1OCCC | Non-toxic | Non-toxic | inactive | inactive | inactive | inactive |  | inactive | inactive | inactive | inactive | inactive | inactive | Non-toxic | Non-toxic | Non-toxic | Non-toxic | inactive
CCCOc1c(C(=O)N/N=C(\C)c2ccc[nH]2)sc(C(=O)N/N=C(\C)c2ccc[nH]2)c1OCCC | Non-toxic | Non-toxic | inactive | inactive | inactive | inactive | inactive | inactive | inactive | inactive | inactive | inactive | inactive | Non-toxic | Non-toxic | Non-toxic | Non-toxic | inactive
CCCOc1c(C(=O)N/N=C(\C)c2cc3ccccc3oc2=O)sc(C(=O)N/N=C(\C)c2cc3ccccc3oc2=O)c1OCCC | Non-toxic | Toxic | inactive | inactive | inactive | inactive |  | inactive | inactive | inactive | inactive | inactive | inactive | Non-toxic | Toxic | Toxic | Non-toxic | inactive
CCCOc1c(C(=O)N/N=C/c2ccc(-c3ccccc3)cc2)sc(C(=O)N/N=C/c2ccc(-c3ccccc3)cc2)c1OCCC | Non-toxic | Non-toxic | inactive | inactive | inactive | inactive | inactive | inactive | inactive | inactive | inactive | inactive | inactive | Non-toxic | Toxic | Toxic | Non-toxic | inactive
CCCOc1c(C(=O)N/N=C(/c2ccccc2)c2ccncc2)sc(C(=O)N/N=C(\c2ccccc2)c2ccncc2)c1OCCC | Non-toxic | Non-toxic | inactive | inactive | inactive | inactive | inactive | inactive |  | inactive | inactive | inactive | inactive | Non-toxic | Non-toxic | Non-toxic | Non-toxic | 
CCCOc1c(C(=O)N/N=C/c2ccc3c(c2)c2ccccc2n3CC)sc(C(=O)N/N=C/c2ccc3c(c2)c2ccccc2n3CC)c1OCCC | Non-toxic | Non-toxic | inactive | inactive | inactive | inactive | inactive | inactive | inactive | inactive | inactive | inactive | inactive | Non-toxic | Toxic | Toxic | Non-toxic | inactive
CCCOc1c(C(=O)N/N=C\c2cccs2)sc(C(=O)N/N=C/c2cccs2)c1OCCC | Non-toxic | Toxic | inactive | inactive | inactive | inactive | inactive | inactive | inactive |  | inactive | inactive | inactive | Non-toxic | Toxic | Toxic | Non-toxic | inactive
CCCC/C=N/NC(=O)c1sc(C(=O)N/N=C/CCCC)c(OCCC)c1OCCC | Non-toxic | Non-toxic | inactive | inactive | inactive | inactive | inactive | inactive | inactive |  | inactive | inactive | inactive | Non-toxic | Toxic | Toxic | Non-toxic | inactive
CCCOc1c(C(=O)NN=C2CCCC2)sc(C(=O)NN=C2CCCC2)c1OCCC | Non-toxic | Non-toxic | inactive | inactive | inactive | inactive |  | inactive | inactive | inactive | inactive | inactive | inactive | Non-toxic | Non-toxic | Non-toxic | Non-toxic | inactive
CCCOc1c(C(=O)N/N=C\c2ccc([N+](=O)[O-])o2)sc(C(=O)N/N=C/c2ccc([N+](=O)[O-])o2)c1OCCC | Toxic | Toxic | inactive | inactive | inactive | inactive | inactive | inactive | inactive |  | inactive | inactive | inactive |  | Toxic | Toxic | Non-toxic | inactive
